Key:
[1] = molecular target: Tyrosine-protein kinase BTK (Homo sapiens) (UniProt Q06187); test: Inhibition of recombinant His-tagged full length human BTK expressed in baculovirus expression system at 1 uM measured by select screen assay relative to control
Summary of the method: (§1)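 Single-concentration profiling at 1.0 µM in a 28-kinase SelectScreen panel; percent inhibition reported.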

[2] = molecular target: BDNF/NT-3 growth factors receptor (Homo sapiens, UniProt Q16620); test: Inhibition of N-terminal GST-tagged human TRKB (456 to 822 residues) expressed in baculovirus infected Sf21 cells using TK as substrate in presence of ATP measured after 40 mins by HTRF assay
KM12 = test: Cell cycle arrest in human KM12 cells assessed as accumulation of cells at G1 phase at 1000 nM measured after 48 hrs by AnnexinV-FITC/PI staining based flowcytometry method relative to control; type: functional
[3] = molecular target: Protein kinase C alpha type (Homo sapiens) (UniProt P17252); test: Inhibition of recombinant GST-tagged human full length PRKCA expressed in insect expression system at 1 uM measured by select screen assay relative to control; summary of the method: as §1
[4] = Stability in human plasma assessed as compound remaining incubated for 0 mins by LC-MS/MS analysis; type: ADME, cell-free; settings: read-out: Stability
Summary of the method: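 Pooled frozen human plasma thawed at 37 °C, centrifuged to remove clots, pH adjusted to 7.4 if required. Spiked to 2 µM final (from 100 µM dosing solution), in duplicate, incubated at 37 °C in a water bath. Sampled at 0, 10, 30, 60 and 120 min, quenched with acetonitrile stop solution containing internal standards, centrifuged, and supernatant analysed by LC-MS/MS for percent remaining.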

[5] = Stability in human liver microsomes assessed as half life at 100 uM measured after 60 mins by LC-MS/MS analysis; type: ADME, Microsome; settings: 1 h
Summary of the method: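 Human liver microsomes diluted to 0.59 mg/mL working solution in 100 mM potassium phosphate, prewarmed 10 min at 37 °C; compound added from a 100 µM working solution. NADPH (in 10 mM MgCl2) added to one plate, buffer instead in no-cofactor control. Incubated at 37 °C, quenched at 5, 15, 30, 45, 60 min, centrifuged, analysed by LC-MS/MS.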

A549 = test: cells; settings: Homo sapiens, A549, 72 h

Sequence of BDNF/NT-3 growth factors receptor (Q16620 whole entry, the tested form may be a part): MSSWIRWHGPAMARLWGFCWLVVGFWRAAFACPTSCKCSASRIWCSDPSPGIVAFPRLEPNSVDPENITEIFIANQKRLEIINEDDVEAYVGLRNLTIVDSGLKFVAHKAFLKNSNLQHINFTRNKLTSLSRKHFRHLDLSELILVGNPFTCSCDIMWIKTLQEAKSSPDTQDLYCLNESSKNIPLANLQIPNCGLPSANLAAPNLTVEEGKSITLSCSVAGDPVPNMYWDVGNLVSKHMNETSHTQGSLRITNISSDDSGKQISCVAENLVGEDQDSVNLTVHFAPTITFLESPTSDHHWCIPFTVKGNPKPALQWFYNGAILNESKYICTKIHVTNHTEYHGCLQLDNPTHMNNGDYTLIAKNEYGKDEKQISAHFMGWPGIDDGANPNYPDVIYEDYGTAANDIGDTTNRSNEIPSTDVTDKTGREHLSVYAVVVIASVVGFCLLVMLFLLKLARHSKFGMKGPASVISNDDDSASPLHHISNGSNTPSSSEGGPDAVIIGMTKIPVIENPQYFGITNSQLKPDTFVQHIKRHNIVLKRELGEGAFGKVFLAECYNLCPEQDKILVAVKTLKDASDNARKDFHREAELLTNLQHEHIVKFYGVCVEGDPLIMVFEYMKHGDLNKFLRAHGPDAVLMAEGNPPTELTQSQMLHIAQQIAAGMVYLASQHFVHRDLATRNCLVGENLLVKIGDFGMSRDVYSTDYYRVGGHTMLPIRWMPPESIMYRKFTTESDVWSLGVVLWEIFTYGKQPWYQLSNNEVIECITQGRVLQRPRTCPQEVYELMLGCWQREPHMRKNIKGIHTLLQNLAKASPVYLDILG
Sequence of Tyrosine-protein kinase BTK (Homo sapiens) (Q06187 whole entry): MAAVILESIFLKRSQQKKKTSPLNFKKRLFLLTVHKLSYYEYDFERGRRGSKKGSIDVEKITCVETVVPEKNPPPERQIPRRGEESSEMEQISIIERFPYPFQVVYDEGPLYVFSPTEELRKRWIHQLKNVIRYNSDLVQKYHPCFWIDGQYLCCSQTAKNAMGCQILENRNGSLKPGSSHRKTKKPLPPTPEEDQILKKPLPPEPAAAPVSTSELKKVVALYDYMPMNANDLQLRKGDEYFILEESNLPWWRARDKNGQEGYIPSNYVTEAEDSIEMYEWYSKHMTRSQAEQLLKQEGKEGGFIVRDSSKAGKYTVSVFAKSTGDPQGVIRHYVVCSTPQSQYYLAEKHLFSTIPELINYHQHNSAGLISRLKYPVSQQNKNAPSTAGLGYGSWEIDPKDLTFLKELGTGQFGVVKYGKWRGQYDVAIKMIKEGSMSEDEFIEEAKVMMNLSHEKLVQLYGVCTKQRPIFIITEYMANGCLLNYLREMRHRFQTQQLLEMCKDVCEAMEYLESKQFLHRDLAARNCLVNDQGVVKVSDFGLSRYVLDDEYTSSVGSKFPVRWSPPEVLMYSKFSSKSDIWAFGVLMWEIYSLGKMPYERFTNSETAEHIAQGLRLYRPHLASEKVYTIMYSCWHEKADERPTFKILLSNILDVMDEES

inhibition [1]: 35% | IC50 [2]: 0.028 µM | inhibition [3]: 3% | remaining at 0 h [4]: 100% | t1/2 [5]: 29.6 min | IC50 (A549): 72.3 µM
Compound: CN1CCN(c2ccc(C(=O)Nc3n[nH]c4c3CN(Cc3cc(F)cc(F)c3)C4(C)C)cc2)CC1
Activity (KM12): 72.8%

Reference: ChEMBL document CHEMBL4840303, “Design, synthesis, biological evaluation and pharmacophore model analysis of novel tetrahydropyrrolo[3,4-c]pyrazol derivatives as potential TRKs inhibitors” (Eur J Med Chem, 2021)
